Converted amounts (≈) assume the structure as drawn.
Key:
Bacillus subtilis = test: Antibacterial activity against Bacillus subtilis ATCC 6051 after 18 hrs by conventional agar dilution method; format: functional; conditions: ATCC 6051, 18 h
Outline: (§1)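 Twofold dilutions in DMSO (1 mL) mixed into molten Mueller–Hinton agar (19 mL) at 50 °C. Inocula adjusted at 600 nm to about 0.5 McFarland (1.5 × 10⁸ CFU/mL), then diluted in 0.85% saline to 10⁷ CFU/mL. Plates spot-inoculated at 10⁴ CFU/spot and incubated 35–37 °C for 18 h. MIC is the lowest concentration giving no visible growth. DMSO-only control plates included.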

[1] = test system: Staphylococcus epidermidis; test: Antibacterial activity against Staphylococcus epidermidis ATCC 4940 after 18 hrs by conventional agar dilution method; format: functional; conditions: ATCC 4940, 18 h; outline: as §1
[2] = Cytotoxicity against mouse NIH/3T3 cells after 72 hrs by MTT assay; format: cell-based; conditions: NIH3T3, 72 h
Outline: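 Exponential-phase NIH/3T3 fibroblasts trypsinized and diluted in complete medium to 5 × 10⁴ cells/mL, then plated in 96-well plates. Serial compound dilutions added, each in triplicate, with cell-only wells as the viability control. Incubation 72 h, then MTT (5 mg/mL solution) added for 1 h and the medium replaced for colorimetric read-out.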

Staphylococcus aureus = test: Antibacterial activity against Staphylococcus aureus ATCC 25923 after 18 hrs by conventional agar dilution method; format: functional; conditions: ATCC 25923, 18 h; outline: as §1
Streptococcus pneumoniae = test: Antibacterial activity against Streptococcus pneumoniae ATCC 1240 after 18 hrs by conventional agar dilution method; format: functional; conditions: ATCC 1240, 18 h; outline: as §1
Klebsiella pneumoniae = test: Antibacterial activity against Klebsiella pneumoniae ATCC 10031 after 18 hrs by conventional agar dilution method; format: functional; conditions: ATCC 10031, 18 h; outline: as §1
Escherichia coli = test: Antibacterial activity against Escherichia coli ATCC 25922 after 18 hrs by conventional agar dilution method; format: functional; conditions: ATCC 25922, 18 h; outline: as §1
Serratia marcescens = test: Antibacterial activity against Serratia marcescens PTCC 1111 after 18 hrs by conventional agar dilution method; format: functional; conditions: PTCC 1111, 18 h; outline: as §1
Enterococcus faecalis = test: Antibacterial activity against Enterococcus faecalis NCTC 6013 after 18 hrs by conventional agar dilution method; format: functional; conditions: NCTC 6013, 18 h; outline: as §1
Shigella flexneri = test: Antibacterial activity against Shigella flexneri NCTC 8516 after 18 hrs by conventional agar dilution method; format: functional; conditions: NCTC 8516, 18 h; outline: as §1
Micrococcus luteus = test: Antibacterial activity against Micrococcus luteus ATCC 1110 after 18 hrs by conventional agar dilution method; format: functional; conditions: ATCC 1110, 18 h; outline: as §1
[3] = test system: Salmonella enterica subsp. enterica serovar Typhi str. CT18; test: Antibacterial activity against Salmonella typhi ATCC 19430 after 18 hrs by conventional agar dilution method; format: functional; conditions: ATCC 19430, 18 h
Outline: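 Twofold dilutions in DMSO mixed into molten Mueller–Hinton agar at 50 °C. Inoculum adjusted at 600 nm to about 0.5 McFarland (1.5 ×10⁸ CFU/mL), then diluted in 0.85% saline to 10⁷ CFU/mL. Plates spot-inoculated at 10⁴ CFU/spot and incubated at 35–37 °C for 18 h. MIC taken as the lowest concentration with no visible growth. DMSO solvent control run at matching dilutions.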

Pseudomonas aeruginosa = test: Antibacterial activity against Pseudomonas aeruginosa ATCC 27853 after 18 hrs by conventional agar dilution method; format: functional; conditions: ATCC 27853, 18 h; outline: as §1

SMILES	MIC (Bacillus subtilis) [µg/mL]	MIC [1] [µg/mL]	IC50 [2] [µM]	MIC (Staphylococcus aureus) [µg/mL]	MIC (Streptococcus pneumoniae) [µg/mL]	MIC (Klebsiella pneumoniae) [µg/mL]	MIC (Escherichia coli) [µg/mL]	MIC (Serratia marcescens) [µg/mL]	MIC (Enterococcus faecalis) [µg/mL]	MIC (Shigella flexneri) [µg/mL]	MIC (Micrococcus luteus) [µg/mL]	MIC [3] [µg/mL]	MIC (Pseudomonas aeruginosa) [µg/mL]
COc1c(N2CCN(c3nnc(-c4ncc([N+](=O)[O-])n4C)s3)C(C)C2)c(F)cc2c(=O)c(C(=O)O)cn(C3CC3)c12 (stereo unspecified)	0.5 (≈ 0.855 µM)	0.5 (≈ 0.855 µM)	246	0.0313 (≈ 0.0535 µM)	1 (≈ 1.71 µM)	0.5 (≈ 0.855 µM)	16 (≈ 27.4 µM)	64 (≈ 109 µM)	4 (≈ 6.84 µM)	1 (≈ 1.71 µM)	2 (≈ 3.42 µM)	0.25 (≈ 0.428 µM)	> 64
COc1c(N2CCN(c3nnc(-c4ccc([N+](=O)[O-])s4)s3)C(C)C2)c(F)cc2c(=O)c(C(=O)O)cn(C3CC3)c12 (stereo unspecified)	0.5 (≈ 0.852 µM)	0.125 (≈ 0.213 µM)	243	0.5 (≈ 0.852 µM)	0.25 (≈ 0.426 µM)	16 (≈ 27.3 µM)	32 (≈ 54.5 µM)	8 (≈ 13.6 µM)	2 (≈ 3.41 µM)	1 (≈ 1.7 µM)	4 (≈ 6.82 µM)	1 (≈ 1.7 µM)	> 64
COc1c(N2CCN(c3nnc(-c4ccc([N+](=O)[O-])o4)s3)C(C)C2)c(F)cc2c(=O)c(C(=O)O)cn(C3CC3)c12 (stereo unspecified)	0.0039 (≈ 0.00684 µM)	0.0078 (≈ 0.0137 µM)	238	0.125 (≈ 0.219 µM)	0.25 (≈ 0.438 µM)	1 (≈ 1.75 µM)	1 (≈ 1.75 µM)	8 (≈ 14 µM)	0.125 (≈ 0.219 µM)	0.5 (≈ 0.876 µM)	0.125 (≈ 0.219 µM)	1 (≈ 1.75 µM)	> 64
COc1c(N2CCN(c3nnc(-c4ccccc4[N+](=O)[O-])s3)C(C)C2)c(F)cc2c(=O)c(C(=O)O)cn(C3CC3)c12 (stereo unspecified)	0.0625 (≈ 0.108 µM)	0.0625 (≈ 0.108 µM)	168	32 (≈ 55.1 µM)	0.25 (≈ 0.431 µM)	64 (≈ 110 µM)	16 (≈ 27.6 µM)	16 (≈ 27.6 µM)	2 (≈ 3.44 µM)	16 (≈ 27.6 µM)	0.5 (≈ 0.861 µM)	16 (≈ 27.6 µM)	> 64
COc1c(N2CCN(c3nnc(-c4ccc([N+](=O)[O-])cc4)s3)C(C)C2)c(F)cc2c(=O)c(C(=O)O)cn(C3CC3)c12 (stereo unspecified)	0.0313 (≈ 0.0539 µM)	0.0625 (≈ 0.108 µM)	223	32 (≈ 55.1 µM)	0.0625 (≈ 0.108 µM)	64 (≈ 110 µM)	16 (≈ 27.6 µM)	16 (≈ 27.6 µM)	1 (≈ 1.72 µM)	8 (≈ 13.8 µM)	0.25 (≈ 0.431 µM)	8 (≈ 13.8 µM)	> 64
COc1c(N2CCN(c3nnc(-c4cccc([N+](=O)[O-])c4)s3)C(C)C2)c(F)cc2c(=O)c(C(=O)O)cn(C3CC3)c12 (stereo unspecified)	32 (≈ 55.1 µM)	0.0313 (≈ 0.0539 µM)	161	> 64	1 (≈ 1.72 µM)	> 64	> 64	> 64	> 64	> 64	1 (≈ 1.72 µM)	> 64	> 64
COc1c(N2CCNC(C)C2)c(F)cc2c(=O)c(C(=O)O)cn(C3CC3)c12 (stereo unspecified) [GATIFLOXACIN]	0.5 (≈ 1.33 µM)	0.0625 (≈ 0.166 µM)	596	0.25 (≈ 0.666 µM)	0.25 (≈ 0.666 µM)	0.5 (≈ 1.33 µM)	1 (≈ 2.66 µM)	0.5 (≈ 1.33 µM)	0.5 (≈ 1.33 µM)	0.0625 (≈ 0.166 µM)	1 (≈ 2.66 µM)	0.0625 (≈ 0.166 µM)	2 (≈ 5.33 µM)

— ChEMBL document CHEMBL1138578, “Synthesis and antibacterial activity of nitroaryl thiadiazole-gatifloxacin hybrids” (Eur J Med Chem, 2009)
